Data on 6 compounds can be found in paper PMC4482135 (Organometallics, 2015).

Several values for one entry are separate records, joined by “and”; a condition that tells them apart may be missing. Equal values may be shown once. Read-outs that look alike come from different tables or passages of the source.

In data set [1] the test system is A2780 human ovarian carcinoma cells. The conditions noted are these: read-out: IC50 values, A2780; previously reported complexes; ref [4b]; cited from earlier work.
Data set [2] relates to HCT116 human colon carcinoma cells. Nature of the data set: In vitro growth inhibition. Format: cell-based. The settings on record: read-out: IC50 values, HCT-116; 24 h drug exposure, 72 h recovery, SRB assay. In a few lines: (§1)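 Cells seeded at 5000 per well and preincubated 48 h drug-free at 310 K. Media: RPMI-1640 (A2780), DMEM (A549, MCF7) or McCoy's 5A (HCT116), each with 10% FCS. Test compound stocks made in 5% DMSO with saline/medium 1:1, then serially diluted in medium. Exposure 24 h, PBS wash, then 72 h recovery. SRB absorbance read at 470 nm against untreated control. IC50 (50% growth inhibition) from duplicates of triplicates in two independent experiments.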
(In SRB staining, fixed cells bind dye roughly in proportion to their protein.)

In data set [3] the test system is MCF7 human breast carcinoma cells. Kind of data set: In vitro growth inhibition. Format: cell-based. The conditions noted are these: read-out: IC50 values, MCF-7; 24 h drug exposure, 72 h recovery, SRB assay. In a few lines: as §1
A short description of data set [4]: Relative hydrophobicity by RP-HPLC. Format: physicochemical. The conditions noted are these: C18, H2O/MeCN with 50 mM NaCl; longer tR = more hydrophobic. In outline: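 RP-HPLC on C18 column (150 × 4.6 mm, 5 μm). A = H2O with 50 mM NaCl; B = H2O/MeCN 1:1 with 50 mM NaCl. Gradient starts at 20% B, reaches 100% B at 15 min, holds to 40 min, returns to 20% B by 42 min; run 57 min. Flow 1 mL min–1, detection 254 nm. Samples ca. 100 μM in 10% MeOH/90% H2O with 50 mM NaCl. tR from duplicates of triplicate runs.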

The test system of data set [5] is A549 human lung carcinoma cells. Nature of the data set: In vitro growth inhibition. The class given is cell-based. The settings on record: read-out: IC50 values, A549; 24 h drug exposure, 72 h recovery, SRB assay. In outline: as §1
Data set [6] has as its system A2780 ovarian carcinoma cells. Nature of the data set: Cellular-iridium accumulation in A2780 cells by ICP-MS. The conditions noted are these: for cellular-Ir accumulation: 24 h exposure at equipotent (IC50) concentrations, no recovery, ICP-MS. Format: cell-based, human. In a few lines:
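A2780 cells, 1.5 × 10^6 per well, preincubated 24 h drug-free at 310 K in humidified 5% CO2. Then 24 h exposure to test complex. Cells trypsinised, counted and pelleted; pellets digested overnight in 73% HNO3 at 353 K, then diluted to 5% HNO3. 193Ir measured by ICP-MS (no-gas mode, duplicate readings, 0–100 ppb calibration). Triplicates in two independent experiments.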

In data set [7] the test system is A2780 human ovarian carcinoma cells. Nature of the data set: In vitro growth inhibition. Format: cell-based. The conditions noted are these: read-out: IC50 values, A2780; 24 h drug exposure, 72 h recovery, SRB assay. In a few lines:
as §1

Data set [8] in a line: Catalytic oxidation of NADH to NAD+ by UV-visible spectroscopy. The settings on record: complex 2.5 μM, NADH 69, 103, 146 μM, 310 K, pH 7.5. In outline: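 Test complex fixed at 2.5 μM with NADH at 69, 103 or 146 μM, in 5 mM Na2HPO4/NaH2PO4 buffer pH 7.5 (0.5% MeOH/99.5% H2O), 310 K, 24 h. NADH loss followed by UV–vis at 339 nm (εNADH = 6220 cm–1 M–1). Rate constant k taken from first-order kinetic plots in [NADH].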

In a further data set the test system is 9-ethylguanine (9-EtG). Nature of the data set: Binding to nucleobase 9-ethylguanine by 1H NMR. In outline: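 Test complex (ca. 500 μM) and 9-EtG (ca. 500 μM), about 1:1, in 26.7% MeOD-d4/73.3% D2O with 4 mM NaCl, so the complex is mainly the Ir–Cl form. Held at 310 K, pH* 7.4. 1H NMR (600 MHz) recorded 15 min and 24 h after nucleobase addition. Adduct percentage taken from 1H NMR peak integrations.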

In a further data set the test system is 9-methyladenine (9-MeA). Nature of the data set: Binding to nucleobase 9-methyladenine by 1H NMR. The settings on record: co-incubation with equimolar 9-EtG and 9-MeA, 310 K, pH* 7.4. In outline: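 Competition run: test complex (ca. 500 μM) with equimolar 9-EtG and 9-MeA in 26.7% MeOD-d4/73.3% D2O at 310 K, pH* 7.4. 1H NMR (600 MHz) recorded 15 min and 24 h after nucleobase addition. Percentage bound to each nucleobase calculated from 1H NMR peak integrations.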

Data set [9] deals with A2780 human ovarian cancer cells. Kind of data set: Cellular-iridium distribution in A2780 cells. Format: cell-based. The conditions noted are these: IC50 concentrations.

In general, IC50 refers to the point on the concentration scale where inhibition reaches its midpoint. With `Cc1c(-c2ccccc2)c(C)[c-](C)c1C.[Cl-].[Ir+3].[c-]1ccccc1-c1ccccn1` (stereo not shown) [Complex 17, [(η^5-Cp^xPh)Ir(2-phenylpyridine)Cl]], the IC50 in data set [1] was 2.14 ± 0.5 µM.

Regarding `Cc1c(C)c(C)[c-](C)c1C.Oc1c[c-]c(-c2ccccn2)cc1.[Cl-].[Ir+3]` [Complex 11, [(η^5-Cp*)Ir(2-(4′-hydroxyphenyl)pyridine)Cl]], the IC50 in data set [2] worked out at 29.3 ± 0.8 µM; in data set [3], 28.6 ± 0.9 µM; in data set [5] it was 56.67 ± 0.04 µM; in data set [7] it was 47.3 ± 0.1 µM. Besides, the “tR by RP-HPLC (relative hydrophobicity)” value in [4] was 15.11 min and 15.1 min and 15.11 ± 0.03 min. Further, the cellular-Ir accumulation in data set [6] is 1.58 ng Ir × 10^6 A2780 cells and 1.6 ng Ir × 10^6 A2780 cells and 1.6 ± 0.1 ng Ir × 10^6 A2780 cells.

For `Cc1c(C)c(C)[c-](C)c1C.Fc1ccc[c-]c1-c1ccccn1.[Cl-].[Ir+3]` [Complex 1, [(η^5-Cp*)Ir(2-(2′-fluorophenyl)pyridine)Cl]], the IC50 was 3.7 ± 0.3 µM in [2], 9.6 ± 0.4 µM in [3] and 10.36 ± 0.07 µM in data set [5].

`Cc1c(C)c(C)[c-](C)c1C.Fc1ccc(-c2[c-]cccc2)nc1.[Cl-].[Ir+3]` [Complex 4, [(η^5-Cp*)Ir(2-phenyl-5-fluoropyridine)Cl]]: the “average rate constant k, first-order with respect to [NADH]” value in [8] is recorded as 4.03 × 10^–4 min^–1. The “binding to 9-EtG in the presence of 4 mM NaCl” value in the data set with 9-ethylguanine (9-EtG) (4 mM NaCl (Ir-Cl species), after 15 min) stood at 100%. The “binding to 9-EtG in the presence of 4 mM NaCl” value in the data set with 9-ethylguanine (9-EtG) (4 mM NaCl (Ir–Cl species), after 24 h, 310 K) turned out to be 100%. The “tR by RP-HPLC (relative hydrophobicity)” value in data set [4] was 18.60 ± 0.02 min. In the data set with 9-methyladenine (9-MeA), the “binding to 9-MeA in the presence of 9-EtG (competitive binding)” value is 5–10%. In [9], the “iridium in cell membrane and particulate fractions” value stood at 17.9%; the “iridium in cytoskeletal fraction” value turned out to be 6.1%; the “iridium in cytosol fraction” value came out at 69.2%; the “iridium in nuclear fraction” value is 6.7%. The compound further yielded a cellular-Ir accumulation in [6] of 11.1 ± 0.1 ng Ir × 10^6 A2780 cells.

`Cc1c(C)c(C)[c-](C)c1C.Oc1ccc(-c2[c-]cccc2)nc1.[Cl-].[Ir+3]` [Complex 12, [(η^5-Cp*)Ir(2-phenyl-5-hydroxypyridine)Cl]]: the “tR by RP-HPLC (relative hydrophobicity)” value in data set [4] is 17.8 min and 17.8 ± 0.2 min. Also, the cellular-Ir accumulation in data set [6] is 10.2 ng Ir × 10^6 A2780 cells and 10.2 ± 0.2 ng Ir × 10^6 A2780 cells. The “fold cellular-iridium accumulation relative to isomer 11” value in [6] (A2780 cells, IC50 concentrations) was 6 times. Moreover, in data set [7], the IC50 is 13.3 ± 0.88 µM.

Consider `N.N.[Cl][Pt][Cl]` [cisplatin, reference compound], for which the IC50 in data set [2] is 5.2 ± 0.3 µM; in data set [3], 7 ± 0.1 µM; in [5] it was 3.5 ± 0.2 µM; in data set [7], 1.2 ± 0.2 µM.
